Data set [1] in a line: Chemical stability in 30% hydrogen peroxide assessed as rate of oxidation by UV spectroscopy. Format: physicochemical.
For data set [2], the system named is Mus musculus. Briefly: Antidepressant activity against Swiss-Webster mouse assessed as reduction in duration of immobility at 10 mg/kg, ip after 1 hr by tail suspension behavioral despair test relative to control. In kind it is functional. The arrangement: scale not given: the % may be the effect or the level left. Particulars: route intraperitoneal. Put shortly:
(§1)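 Mice dosed ip at 10 mg/kg in 0.5% w/v CMC in water (0.5 mL per 100 g body weight); controls got CMC alone; imipramine 10 mg/kg as reference. One hour later mice were hung by the tail from a shelf edge 80 cm above the floor, taped about 1 cm from the tail tip. Immobility (passive, completely motionless hanging) timed over 6 min; mean ± S.E.M., % deviation from control.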

Data set [3] can be described thus: Chemical stability in ferricyanide solution assessed as rate of oxidation by UV spectroscopy. Format: physicochemical.
Data set [4] can be described thus: Stability in Swiss-Webster mouse brain homogenate assessed as rate of oxidation by HPLC. Format: ADME, tissue-based. A digest of the protocol: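 Brains from ten adult male Swiss-Webster mice were washed in ice-cold saline and homogenized in ice-cold isotonic phosphate buffer (0.2 mol, pH 7.4) to give 20% homogenate, then prewarmed 5 min at 37 °C. Methanolic dihydro compound added; held at 37 °C. Samples taken at 1–64 min into ice-cold methanol, frozen at −80 °C, then analysed by HPLC. Pseudo-first-order K and t1/2 from ln peak area vs time; n = 4.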

A short description of data set [5]: Stability in mouse plasma assessed as rate of oxidation by HPLC. In kind it is ADME, cell-free. Put shortly:
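Heparinized mouse blood spun 4000 rpm for 20 min; plasma diluted to 80% with phosphate buffer (0.11 mol, pH 7.4) and prewarmed at 37 °C. Methanolic dihydro compound added; kept at 37 °C. Aliquots at 1, 2, 4, 8, 16, 32 and 64 min quenched in ice-cold methanol, frozen at −80 °C, centrifuged, filtered and run on HPLC. K_disapp and t1/2 from linear regression of ln peak area vs time; n = 4.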

Another data set deals with Brain. Briefly: Drug level in Sprague-Dawley rat brain at 20 mg/kg, iv. Format: ADME, organism-based. The arrangement: dose 20 mg/kg, route intravenous. Particulars: in vivo. A digest of the protocol:
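Male Sprague-Dawley rats received a freshly prepared DMF solution (25 mg/mL) via the external jugular vein at 20 mg/kg. Animals sacrificed at 10, 20 and 45 min. Whole brain homogenized in water plus 5% DMF in acetonitrile, then centrifuged; blood precipitated in acetonitrile. Supernatants filtered and the quaternary acid quantified by HPLC against recovery spikes of quaternary salt into blank rat brain and blood.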

The nature of data set [6]: Stability in phosphate buffer at pH 5.8 after 4 days by HPLC. In kind it is physicochemical. A digest of the protocol: (§2)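 Dihydropyridine carrier at 2 × 10^-1 mmol in 0.2 M phosphate buffer (pH 7.4 or 5.8) at room temperature (32 °C), followed for 4 days by HPLC for the parent and its oxidation or degradation products. Pseudo-first-order disappearance constant from linear regression of ln peak area against time; t1/2 calculated; n = 4.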

Data set [7] can be described thus: Stability in phosphate buffer at pH 7.4 after 4 days by HPLC. In kind it is physicochemical. A digest of the protocol:
as §2

For data set [8], the system named is Mus musculus. Briefly: Antidepressant activity against Swiss-Webster mouse at 10 mg/kg, ip after 1 hr by tail suspension behavioral despair test relative to imipramine. Format: functional. To be noted: route intraperitoneal. A digest of the protocol: as §1

Each structure is given as a SMILES string.

Regarding `CN(C)c1ccc(/C=N/NC(=O)C2C=CN(C(C(=O)O)C(=O)O)C=C2)cc1`, the half-life in data set [1] came out at 3.15 min; in [3], 1.14 min; in data set [4], 9.58 min; in data set [5], 18.9 min; in [6], 169 min; in data set [7], 248 min. For the same compound, in the data set with Mus musculus [2], the Activity is reported as 54.95%. This compound registered a Drug uptake with Brain of 29.17 µg/g.
On to `CCOC(=O)C(C(=O)O)[n+]1cccc(C(=O)N/N=C/c2ccccc2O)c1.[Br-]` (stereo not given), for which the Activity in the data set with Mus musculus [8] came out at 90.2%; with Mus musculus [2], 39.15%.
For the compound `CN1C=CC(C(=O)N/N=C/c2ccccc2Cl)C=C1`, the half-life in data set [1] was determined as 6.3 min; in data set [3], 3.3 min.
For the compound `CCOC(=O)C(C(=O)O)N1C=CCC(C(=O)N/N=C/c2ccccc2O)=C1` (stereo not given), the half-life in data set [1] came out at 3.85 min; in data set [3] it was 2.17 min. Further, the Activity in the data set on Mus musculus [2] is given as 64.55%.
Regarding `CN(C)c1ccc(/C=N/NC(=O)c2cc[n+](C(C(=O)O)C(=O)O)cc2)cc1.[Br-]`, the Activity in the data set on Mus musculus [2] was 50.75%.
In the case of `CCOC(=O)C(C(=O)O)[n+]1ccc(C(=O)N/N=C/c2ccccc2Cl)cc1.[Br-]` (stereo not given), the Activity with Mus musculus [8] worked out at 79.6%; in the data set with Mus musculus [2] it was 31.42%.
As for `CCOC(=O)C(C(=O)O)N1C=CC(C(=O)N/N=C/c2ccccc2O)C=C1` (stereo not given), the Activity in the data set with Mus musculus [8] is reported as 92.8%; with Mus musculus [2], 36.7%. Further, the values for the half-life in data set [1] and in [3] were 4.08 min and 2.48 min, respectively.
For `CCOC(=O)C(C(=O)O)N1C=CC(C(=O)N/N=C/c2ccccc2Cl)C=C1` (stereo not given), the Activity in the data set on Mus musculus [8] stood at 86.7%; with Mus musculus [2] it was 40.9%. Further, the half-life was found to be 5.3 min in data set [1]; 3.01 min in data set [3]; 10.7 min in [4]; 23.3 min in data set [5]; 252 min in data set [6]; 402 min in data set [7]. The Drug uptake with Brain was 23.23 µg/g.
Take `CCOC(=O)C(C(=O)O)[n+]1ccc(C(=O)N/N=C/c2ccccc2O)cc1.[Br-]` (stereo not given): the Activity in the data set on Mus musculus [8] was 78.8%; in the data set with Mus musculus [2], 30.34%.
In the case of `CCOC(=O)C(C(=O)O)N1C=CCC(C(=O)N/N=C/c2ccc(OC)cc2)=C1` (stereo not given), the half-life in data set [1] was determined as 3.35 min; in data set [3] it was 2.1 min; in [4], 10.1 min; in data set [5], 21.8 min; in data set [6], 196 min; in data set [7] it was 260 min.
With `CN(C)CCCN1c2ccccc2CCc2ccccc21` [IMIPRAMINE], the Activity in the data set with Mus musculus [2] came out at 45.14%.

(Values after ChEMBL document CHEMBL1136857, “1-Malonyl-1,4-dihydropyridine as a novel carrier for specific delivery of drugs to the brain” (Bioorg Med Chem, 2009).)
